# Assay outcomes from PubChem BioAssay.
# SKKanGAS inh – S. pyogenes SKKanGAS growth inhibitors in kanamycin, primary screen, streptokinase expression inhibitor project, SKKanGAS strain, BacTiter-Glo luminescence; 6 h; inhibition, % at 7.5 µM; 300,000 compounds, 1.3% hits;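 active means mean replicate score, as percent of positive control median, at least 50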;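 further: strain carries kanamycin resistance gene driven by streptokinase promoter and grows in 40 µg/ml kanamycin; loss of luminescence reflects streptokinase promoter inhibition or plain growth inhibition; 0% = median of DMSO wells and 100% = positive control at its reference dose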
# Calb FLC – C. albicans growth inhibition with fluconazole, primary screen, CaCi-2 strain, Alamar Blue fluorescence; 300,000 compounds, 0.57% hits; C. albicans CaCi-2 (fluconazole-resistant clinical isolate) + fluconazole, 48 h; AID 1979, 2009; growth inhibition, % (concentration not given with the values);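 active means growth inhibition above about 58% in most replicates, limit read from the data, passing the limit was not always enough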;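 further: all wells also contain fluconazole at 8 µg/ml as a sub-toxic cotreatment; 0% = median of DMSO wells and 100% = median of geldanamycin control wells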
# ARFGAP1 inhibitor – inhibitors of rat ARFGAP1 GAP activity, primary screen, biochemical, fluorescence polarization, GDP tracer; ADP-ribosylation factor GTPase-activating protein 1 (Rattus norvegicus), Q62848; Arfgap1-stimulated ARF1 GTP hydrolysis, GDP FP detection; inhibition, % at 16.5 µM; 360,000 compounds, 0.26% hits; AID 651572, 2012;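 active means inhibition above a per-plate limit, mean inhibition of low control wells plus 3 SD, cut at about 25% in these data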;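 further: 0% = DMSO wells with enzyme and 100% = wells lacking Arfgap1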
# Target sequence (Q62848 1-136 limits assumed): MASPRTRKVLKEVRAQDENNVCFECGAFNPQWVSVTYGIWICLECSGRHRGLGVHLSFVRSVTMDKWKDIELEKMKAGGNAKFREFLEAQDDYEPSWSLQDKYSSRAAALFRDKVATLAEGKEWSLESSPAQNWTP
#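 System: truncated rat Arfgap1 GAP domain / Medium: HEPES-based buffer, pH 7.5 / Also added: N-terminally truncated human ARF1-GTP substrate / Incubation: enzyme reaction 120 min at 25 °C after 20 min preincubation / Measured by: FP of antibody-bound GDP Alexa 633 tracer, ex 620/em 688 nm / Replicates: singlicate, each compound tested once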
# ASAP1 GAP inh – inhibitors of human ASAP1 ArfGAP activity, primary screen, biochemical, fluorescence polarization | ASAP1-stimulated ARF1 GTP hydrolysis, GDP FP detection | inhibition, % at 16.5 µM | 360,000 compounds, 0.19% hits | AID 624377, 2012; in the data active means inhibition above about 25%;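 further: 0% = vehicle with enzyme and substrate and 100% = no enzyme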
# HGIII-sPLA2 inh – human group III sPLA2 inhibitors, primary screen, biochemical, QFRET, BODIPY PC-A2 liposome substrate. QFRET BODIPY PC-A2 liposome hydrolysis, fluorescence. Group 3 secretory phospholipase A2 (Homo sapiens), Q9NZ20. inhibition, % at 12.2 µM. 370,000 compounds, 0.56% hits;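 active means inhibition above mean plus 3 SD of compounds lying within the high and low control bounds, cut at about 19% in these data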;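 further: 0% = median of test compound wells and 100% = no enzyme DMSO wells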
# sPLA2 confirm – human group III sPLA2 inhibitors, confirmation, biochemical, QFRET, triplicate; shares compounds with HGIII-sPLA2 inh; recombinant hGIII-sPLA2, BODIPY PC-A2 QFRET fluorescence; inhibition, % at 12.2 µM; 2,000 compounds, 34% hits;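 active means mean inhibition across triplicates above the hit cutoff set in the earlier primary screen, cut at about 19% in these data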;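 further: 0% = enzyme with DMSO and 100% = DMSO wells lacking enzyme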
# BODIPY interf – 535nm fluorescence optical interference, confirmation, artefact control for HGIII-sPLA2 inhibitor project, biochemical, QFRET | inhibition, % at 12.2 µM | BODIPY FL product fluorescence interference | 2,000 compounds, 8.5% hits | shares compounds with HGIII-sPLA2 inh;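 active means average inhibition above the solvent-only control mean plus 3 SD, cut at about 6% in these data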;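 further: 0% = DMSO with substrate plus product and 100% = DMSO with substrate alone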
# 535nm interf DR – 535nm fluorescence optical interference, dose response, artefact control for HGIII-sPLA2 inhibitor project, biochemical, QFRET; shares compounds with HGIII-sPLA2 inh; BODIPY FL product fluorescence interference, cell-free; IC50, µM; 240 tested, under 10 active;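 active means IC50 at or below 10 µM; inactive means IC50 above 10 µM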
# * marks the source's active call; other numbers are inactive results; . = not tested or not shown. Most compounds without a hit are left out; they make up all but 2.3% or so of the library.
SMILES,SKKanGAS inh,Calb FLC,ARFGAP1 inhibitor,ASAP1 GAP inh,HGIII-sPLA2 inh,sPLA2 confirm,BODIPY interf,others
CCCc1cc(N2CCCC2)n2nc(C)c(-c3ccccc3)c2n1,6,-2,3,-1,3,.,.,
Cc1ccc(C(Nc2ccccc2)c2ccc3ccc(C)nc3c2O)c(C)c1 (stereo unspecified),.,.,2,15,10,.,.,
Cc1ccccc1NC(=O)Nc1nc(C(N)c2ccccc2)cs1 (stereo unspecified),.,.,6,4,22*,1,-3,
CC/C(=C\c1ccc(N(C)C)cc1)c1ccncc1,.,.,3,-20,23*,20*,0,
Cc1cccc(-n2c(-c3ccoc3C)n[nH]c2=S)c1,6,9,5,-4,20*,36*,-1,535nm interf DR=>122
O=C(N/N=C/c1ccc([N+](=O)[O-])o1)c1cc2ccccc2o1,1,31,-5,5,-6,.,.,
Cc1cccc(N2CCN(S(=O)(=O)c3c(C)noc3/C=C/N(C)C)CC2)c1C,15,-6,4,-4,27*,24*,-5,
O=[N+]([O-])c1ccc(O)c(Nc2ncnc3ccccc23)c1,-1,45,-4,-7,5,.,.,
Nc1[nH]c(C(=O)c2ccccc2)c(-c2ccc3ccccc3c2)c1C(=O)NCc1ccc(-c2ccccc2)cc1,.,.,-1,6,-4,.,.,
CCOC(=O)c1sc(NC(C)=O)nc1C,-12,18,-3,-9,23*,3,-8,
CCc1ccccc1NC(=O)CCS(=O)(=O)c1ccc(C)cc1,4,-6,5,-2,20*,-2,-4,
CCOC(=O)c1sc(NC(=O)c2ccc(OC)cc2)nc1C,-2,-5,-18,2,2,.,.,
CCOC(=O)[C@H]1[C@H]2COc3cc(OC)ccc3[C@@H]2N2C(=O)c3ccc(C)cc3NC(=O)[C@@]12C,.,.,7,9,25*,13,-10,
CCC(C)(NC(=O)c1ccccc1)C(=O)O (stereo unspecified),6,-11,21,1,23*,2,-6,
O=C(OCCC12CC3CC(CC(C3)C1)C2)c1ccc(NCc2cc(O)ccc2O)cc1,.,.,3,5,21*,21*,13*,
O=C(N/N=C/c1ccccc1[N+](=O)[O-])c1ccc2c(c1)OCCO2,-15,0,9,14,3,.,.,
CNC(=S)NNc1nc(-c2ccccc2)c2cc(Cl)ccc2n1,-2,-3,2,4,13,.,.,
CCO[C@@H]1OC(C(=O)O)=C[C@H](c2csc3ccccc23)[C@H]1CCCO,7,9,1,5,4,.,.,
OC(COCc1ccc(Cl)cc1)CN1CCc2ccccc2C1 (stereo unspecified),1,9,16,8,23*,0,-22,
CC(C)(C)NC(=O)C(c1ccc(C(F)(F)F)cc1)n1c(=O)c(-c2ccco2)nc2ccccc21 (stereo unspecified),.,.,-6,-1,4,.,.,
COc1ccc(CNC(C)CCc2ccccc2)cc1 (stereo unspecified),3,-8,16,0,20*,9,-16,
CCN(CC)c1ccc(NC(=O)CSc2nc3ccccc3c(=O)n2-c2ccc(C)cc2)cc1,.,.,.,.,28*,30*,-11,535nm interf DR=>122
